Test results taken from article PMC12926890 (Molecular pharmaceutics, 2024).

Columns and labels:
Format in all cases: cell-based, human
hCMEC/D3 monolayers [1] = experiment: F-Aβ42 cellular uptake by flow cytometry; conditions: 1 μM SB203580 30 min, then 60 min with 1 μM F-Aβ42
In short: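 hCMEC/D3 monolayers grown on collagen-coated 6-well plates, seeded at about 25,000 cells/cm², cultured 5−7 days at 37 °C and 5% CO₂ to confluency, then moved to 1% serum medium the day before. Cells were pretreated 30 min with 1 μM p38 inhibitor, then exposed 60 min to 1 μM FITC-Aβ₄₂. Read-out was the median fluorescence intensity of the cell population by flow cytometry, compared by unpaired two-tailed t test.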

hCMEC/D3 monolayers [2] = experiment: F-Aβ42 intracellular accumulation by confocal microscopy; conditions: 1 μM SB203580 30 min, then 60 min with 1 μM F-Aβ42
In short: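 Monolayers were grown on collagen-coated 8-well chambered slides, cultured 5−7 days at 37 °C and 5% CO₂, then held in 1% serum medium overnight. They received 1 μM p38 inhibitor for 30 min, then 1 μM FITC-Aβ₄₂ for 60 min. Cells were washed three times with ice-cold PBS, fixed in 4% paraformaldehyde for 20 min at room temperature, and DAPI-stained (300 nM, 10 min). They were then mounted and imaged by confocal SIM super-resolution.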

p38 MAPK = experiment: RPPA proteomics assay of p38 phosphorylation; conditions: BBB endothelial (hCMEC/D3) cells exposed to Aβ42

p38 MAPK kinase activation (RPPA) (p38 MAPK)	Compound	F-Aβ42 uptake by hCMEC/D3 cells (flow cytometry, MFI) (hCMEC/D3 monolayers [1])	fluorescent intensity of F-Aβ42 in the cytoplasm (confocal microscopy) (hCMEC/D3 monolayers [2])
	C[S+]([O-])c1ccc(-c2nc(-c3ccncc3)c(-c3ccc(F)cc3)[nH]2)cc1 (stereo not drawn) [SB203580]	significantly reduced	substantial reduction
significantly activated	Aβ42: unlabeled amyloid-β 42 peptide custom synthesized by AAPPTec		
